The text below walks through data of ChEMBL document CHEMBL4765370, “Design, synthesis, and biological evaluation of aryl piperazines with potential as antidiabetic agents via the stimulation of glucose uptake and inhibition of NADH:ubiquinone oxidoreductase” (Eur J Med Chem, 2020).

The subject of one series is C2C12. In words: Induction of glucose uptake in mouse C2C12 cells assessed as [3H]2-deoxyglucose uptake preincubated for 16 hrs followed by followed by [3H]2-deoxyglucose addition and measured after 10 mins by liquid scintillation counting method. Type of series: functional. The method in brief: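 C2C12 mouse myoblasts were grown in high-glucose DMEM with 10% FBS. At 80% confluence they were differentiated into myotubes with 2% horse serum. Myotubes were exposed to compound (10 µM) for 16 h in medium with 0.1% horse serum, then washed with KRB pH 7.4 and given 1 µCi/mL [3H]-2-deoxyglucose for 10 min at 37 °C. After ice-cold washes and 0.1% SDS lysis, scintillation counts were normalised to BCA protein. Results are fold change vs DMSO, mean ± SEM, one-way ANOVA.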

The nature of series [1]: Inhibition of NADH:ubiquinone oxidoreductase in rat liver mitochondria incubated for 3 mins.
Series [2] is described as follows: Apparent permeability in MDCK-MDR1 cells at 10 uM after 30 mins by LC-MS/MS analysis. The format is ADME, cell-based, Canis lupus familiaris. As to conditions: dog. The method in brief: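 Test article was taken from a 10 mM DMSO stock and diluted in DMEM to a final 10 µM donor solution, with 10 µM propranolol as internal standard. It was applied to hMDR1-MDCK monolayers on filters. Transfer to the receiver compartment was measured over 30 min in both directions, apical-to-basolateral and basolateral-to-apical. Quantification was by LC-MS/MS, n = 3.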

Regarding `O=C(O)CCCc1cccs1`, the “fold change (FC)” value with C2C12 was determined as 1.16. Still for that read-out and setting: then `O=C(CCC(=O)N1CCN(c2ccc(C(F)(F)F)cn2)CC1)c1cccs1`, with 1.22. The IC50 is the concentration at which inhibition is half-maximal. A low value points to greater potency. `O=C(CCCc1cccs1)N1CCN(c2ccccc2)CC1`: the “fold change (FC)” value in the series on C2C12 was found to be 0.96. The IC50 in series [1] is 133 µM.

For the compound `CN1CCN(C(=O)CCCc2cccs2)CC1`, in the series with C2C12, the “fold change (FC)” value was 0.84. The IC50 in series [1] amounted to 161 µM. Consider `O=C(CCCc1cccs1)N1CCN(c2ccc(C(F)(F)F)c(Cl)n2)CC1`, for which, in the series on C2C12, the “fold change (FC)” value came to 1.22. Take `O=C(c1cccs1)N1CCN(c2ccc(C(F)(F)F)cc2)CC1`: the “fold change (FC)” value in the series with C2C12 came out at 0.93. On the same count and under the same terms, then `O=C(CCCc1cn[nH]c1)N1CCN(c2ccc(C(F)(F)F)cc2)CC1`, with 1.35; and `O=C(CCCc1cccs1)N1CCN(c2ncc(C(F)(F)F)cc2Cl)CC1`, with 1.13; and `O=C(CCCCCc1cccs1)N1CCN(c2ccc(C(F)(F)F)cc2)CC1`, with 1.33. Same read-out and setting: as for `COC(=O)CCCc1cccs1`, the figure is 1.09; as for `Cc1ccc(N2CCN(C(=O)CCCc3cccs3)CC2)cc1`, 1.

For `O=C(CCC(=O)N1CCN(c2ncc(C(F)(F)F)cc2Cl)CC1)c1cccs1`, in the series with C2C12, the “fold change (FC)” value worked out at 1.26. On the same count and under the same terms, as for `FC(F)(F)c1ccc(N2CCN(CCCCc3cccs3)CC2)cc1`, the figure is 1.36; as for `O=C(CCCc1cccs1)N1CCN(c2ccc(C(F)(F)F)cc2Br)CC1`, 1.02. On the same count and under the same terms, as for `O=C(CCCc1cccs1)N1CCC(c2ccccc2)CC1`, the figure is 1.25.

For `O=C(CCCc1cccs1)N1CCN(c2ccc(C(F)(F)F)cn2)CC1`, in the series with C2C12, the “fold change (FC)” value turned out to be 1. Still for that read-out and setting: then `O=C(CCSc1cccs1)N1CCN(c2ncc(C(F)(F)F)cc2Cl)CC1`, with 1.31; and `CCCCCCCC(=O)N1CCN(c2ccc(C(F)(F)F)cc2)CC1`, with 1.38.

With `O=C(CCCc1cccs1)N1CCN(c2ccc([N+](=O)[O-])cc2)CC1`, the “fold change (FC)” value with C2C12 is on record as 1.06. The IC50 in series [1] stood at 17 µM. Turning to `O=C(CCCc1cccs1)N1CCN(c2ccc(F)cc2)CC1`, the “fold change (FC)” value in the series on C2C12 was 1.16. Same read-out and setting: then `O=C(CCCc1cccs1)NNc1ccc(C(F)(F)F)cc1`, with 1.24. The same measure, in the same setting: then `Nc1ccc(N2CCN(C(=O)CCCc3cccs3)CC2)cc1`, with 1.32; and `CCCCC(=O)N1CCN(c2ccc(C(F)(F)F)cc2)CC1`, with 1.28.

Regarding `O=C(CCCc1cccs1)Nc1ccc(C(F)(F)F)cc1`, in the series with C2C12, the “fold change (FC)” value was found to be 1.11. Also, the midpoint of inhibition in series [1], the IC50, lay at 92 µM. The like results for `O=C(CCCCc1ccccc1)N1CCN(c2ccc(C(F)(F)F)cc2)CC1` were, in that order, 1.95 and 6 µM.

Take `O=C(CCCc1cccs1)N1CCN(c2ccccc2C(F)(F)F)CC1`: the “fold change (FC)” value with C2C12 is given as 0.85. On the same count and under the same terms, as for `COC(=O)CCCCCCCC(=O)N1CCN(c2ccc(C(F)(F)F)cc2)CC1`, the figure is 1.08. Same read-out and setting: then `CC(=O)N1CCN(c2ccc(C(F)(F)F)cc2)CC1`, with 1.43. Same read-out and setting: then `O=C(Cc1cccs1)N1CCN(c2ccc(C(F)(F)F)cc2)CC1`, with 1.33. For `O=C(CCCCc1cccs1)N1CCN(c2ccc(C(F)(F)F)cc2)CC1`, the “fold change (FC)” value in the series on C2C12 amounted to 1.78. In addition, inhibition in series [1] was half-maximal at 60 µM (IC50). Regarding `O=C(O)CCCCCCCC(=O)N1CCN(c2ccc(C(F)(F)F)cc2)CC1`, in the series with C2C12, the “fold change (FC)” value is recorded as 1.38. As for `O=C(CCC(=O)N1CCN(c2ccc(C(F)(F)F)cc2)CC1)c1cccs1`, in the series with C2C12, the “fold change (FC)” value is reported as 1.19. On to `O=C(CCc1cccs1)N1CCN(c2ccc(C(F)(F)F)cc2)CC1`, for which the “fold change (FC)” value with C2C12 is given as 1.09. On to `O=C(CCSc1cccs1)N1CCN(c2ccc(C(F)(F)F)cc2)CC1`, for which, in the series on C2C12, the “fold change (FC)” value is given as 2.14. In series [1], half-maximal inhibition (IC50) was put at 14 µM. In the case of `O=C(CCC(=O)N1CCC(c2ccc(C(F)(F)F)cc2)CC1)c1cccs1`, in the series on C2C12, the “fold change (FC)” value came out at 1.31. For the compound `O=C(CCCc1cccs1)N1CCN(c2ccc(C(F)(F)F)cc2Cl)CC1`, the “fold change (FC)” value with C2C12 came out at 1.58. In series [1], this compound came in with an IC50 of 46 µM.

In the case of `O=C(CCCc1cccs1)N1CCN(C2CCCCC2)CC1`, in the series on C2C12, the “fold change (FC)” value stood at 1.29. With `O=C(CCCc1cccs1)N1CCC(c2ccc(C(F)(F)F)cc2)CC1`, the “fold change (FC)” value in the series with C2C12 is given as 2.14. Also, it took 15 µM to reach half-maximal inhibition in series [1] (IC50).

Turning to `O=C(CCCc1cccs1)N1CCN(c2cc(C(F)(F)F)cc(C(F)(F)F)c2)CC1`, in the series with C2C12, the “fold change (FC)” value came to 1.42. Consider `FC(F)(F)c1cnc(N2CCNCC2)c(Cl)c1`, for which the “fold change (FC)” value with C2C12 stood at 1.16. Same read-out and setting: then `COCCNC(=O)CCCCCCCC(=O)N1CCN(c2ccc(C(F)(F)F)cc2)CC1`, with 2.35.

In the case of `CN1CCN(c2ncc(C(F)(F)F)cc2Cl)CC1`, the “fold change (FC)” value in the series with C2C12 came to 0.92. Further, the IC50 in series [1] came to 67 µM. For `O=C(CCc1ccco1)N1CCN(c2ccc(C(F)(F)F)cc2)CC1`, the “fold change (FC)” value with C2C12 worked out at 1.11.

As a reminder, the Papp is the rate of passage across a membrane or cell layer, normalised by area and donor concentration. Regarding `CC(C)NCC(O)COc1cccc2ccccc12` (centres undefined) [PROPRANOLOL], the Papp at 0.5 h, 10 µM in series [2] was 21.8 ×10⁻⁶ cm/s.
